This note sets out measurements from PubChem BioAssay AID720543 (The Scripps Research Institute Molecular Screening Center, 2013).

Molecules are shown by their SMILES. The campaign covered roughly 370,000 compounds. About 2,000 (0.54%) were called active.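 The calls were made as follows: active = inhibition exceeding the mean over every tested compound plus 3 SD (cut at about 30% in these data); inactive = the rest.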 For the sample, actives were picked, then their nearest neighbours and some compounds at random.

(Lyso)-N-acylphosphatidylethanolamine lipase (Mus musculus), sequence (Q8VD66 whole entry, looked up): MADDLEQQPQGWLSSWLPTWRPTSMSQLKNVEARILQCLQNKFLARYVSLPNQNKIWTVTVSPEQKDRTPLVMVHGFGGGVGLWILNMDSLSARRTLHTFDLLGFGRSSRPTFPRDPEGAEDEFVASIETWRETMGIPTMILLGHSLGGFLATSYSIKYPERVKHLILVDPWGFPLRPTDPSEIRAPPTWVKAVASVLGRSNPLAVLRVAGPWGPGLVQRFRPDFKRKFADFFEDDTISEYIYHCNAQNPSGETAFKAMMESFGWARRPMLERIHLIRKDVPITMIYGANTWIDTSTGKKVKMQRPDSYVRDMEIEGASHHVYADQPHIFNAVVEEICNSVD

This assay concerns the target (Lyso)-N-acylphosphatidylethanolamine lipase (Mus musculus) (UniProt Q8VD66). Put plainly: mouse ABHD4 hydrolase activity blockers – biochemical, fluorescence polarization, primary screen (AID 720543). As to conditions: purified mABHD4, FP-Rh probe fluorescence polarization; at 8.92 µM; hits give high values. The gist of the method: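 Assay system: mouse ABHD4 enzyme, wild type / Also added: fluorescent activity-based probe FP-Rh / Doses: single nominal dose of 8.92 µM, 0.89% DMSO final / Timing: 45 min compound pre-incubation plus 60 min probe step, 25 °C / Signal: FP readout, ex 525 nm / em 598 nm / Control set: S159A mutant/DMSO as 100%, compound-well median as 0%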
On the technique in general: Fluorescence polarisation rises when a labelled molecule tumbles more slowly, as on binding a larger partner.
By inhibition is commonly meant the drop in the measured response relative to a control, in per cent. In the case of `O=C(c1cccc(C(F)(F)F)c1)N1CC[C@H]2[C@H](CCCN2Cc2cc(F)cc(F)c2)C1`, the inhibition was -3.78% (inactive).

For `COc1cc(/C=C/C(=O)O)cc(S(=O)(=O)Nc2ccccc2C(=O)NCCc2ccccc2)c1OC`, the inhibition is 6.19% (inactive).

For `CCOC(=O)[C@H]1[C@H]2COc3ccc(Cl)cc3[C@@H]2N2C(=O)c3cc(C)ccc3NC(=O)[C@@]12C`, the inhibition was 2.18% (inactive). As for `Cc1cccc(C(=O)NC(=S)N2CCN(c3ccc([N+](=O)[O-])cc3)CC2)c1`, the inhibition was -5.02% (inactive). Under `COc1cccc(/C=N/Nc2ccc(S(=O)(=O)Nc3ccccc3C(=O)O)cc2[N+](=O)[O-])c1O` stands 70.3% (active); under `O=C(C1CCN(S(=O)(=O)c2ccc(Br)s2)CC1)N1CCN(c2ccccc2)CC1`, 1.42% (inactive). `O=C(O)c1ccc(N/N=C/c2cn(-c3ccccc3)nc2-c2cccs2)cc1`: the inhibition was 34.6% (active). Under `CCOC(=O)CSc1nnc(CNC(=O)c2ccco2)n1-c1ccc(F)cc1` stands 0.65% (inactive); under `Cn1c(SCC(=O)N2CCOCC2)nnc1-c1ccc(NC(=O)c2ccccc2F)cc1`, 1.97% (inactive).

On to `COC(=O)CC1CCc2cc(C)cc(C(CC(C)C)NC(=O)[C@H](CC(C)C)NC(=O)OCc3ccccc3)c2O1` (stereo not given in full), for which the inhibition is 1.24% (inactive). In the case of `CN(C)S(=O)(=O)c1cccc(C(=O)N/N=C\c2ccco2)c1`, the inhibition is 5.39% (inactive). Under `Cc1ccc(C)c(NS(=O)(=O)c2ccc(OCC(=O)NCc3cccnc3)cc2)c1` stands -3.89% (inactive).

`C[C@@H](NC(=O)c1ccccc1OCC(=O)Nc1ccc(I)cc1)C(=O)N(C)Cc1ccccc1`: the inhibition is -28.4% (inactive). Under `O=C(CSc1nc2ccccc2s1)NN=Cc1ccc(O)cc1O` stands 0.63% (inactive). Under `CN(C(=O)CCn1c(=S)oc2ccccc21)C1CCCCC1` stands 0.63% (inactive); under `COC(=O)[C@]12C[C@H](CC(=O)NCc3ccccc3)C(=O)N(CCc3ccc(OC)c(OC)c3)C1=C[C@H](C(C)(C)C)O[C@@H]2C`, 4.6% (inactive); under `CCOC(=O)C1=C(C)NC(SC)=NC1c1ccccc1` (stereo not given), 4.01% (inactive). Under `COCCCn1c(SCC(=O)Nc2oc(C)c3c(C)n[nH]c(=O)c23)nc2sc3c(c2c1=O)CCC3` stands -0.16% (inactive); under `N#C/C(=C\c1ccc(O)c(O)c1)C(=O)NCc1ccccc1`, 47% (active); under `CCOC(=O)c1csc(NC(=O)C2CCCN(S(=O)(=O)c3ccc(Cl)s3)C2)n1` (stereo not given), -51.6% (inactive). `CC(C)CNC(=O)OCc1cn(Cc2ccc(F)cc2)nn1`: the inhibition is -1.25% (inactive). Under `Oc1ccc(/C=N/Nc2ccc(C(F)(F)F)cn2)cc1O` stands 36.2% (active); under `COc1ccc(-n2c(SCC(=O)Nc3ccc4cn[nH]c4c3)nnc2-c2cccnc2)cc1`, 0.5% (inactive); under `COc1cccc(CNC(=O)[C@H]2CCCN2C(=O)[C@H]2CCCN2C(=O)c2cc(F)cc(F)c2)c1`, 1.83% (inactive).

Take `C[C@@H](NC(=O)OC(C)(C)C)c1nnc(S(=O)(=O)Cc2ccccc2)o1`: the inhibition is 11.2% (inactive).
